Here are results for five molecules from ChEMBL document CHEMBL3992538, “Hybrids of thienopyrimidinones and thiouracils as anti-tubercular agents: SAR and docking studies” (Eur J Med Chem, 2017).

Values after ≈ are worked out from the molar mass of the structure shown.

Data set [1] can be described thus: Cytotoxicity against human A549 cells assessed as growth inhibition by MTT assay. Type of data set: cell-based. In a few lines: (§1)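 MTT assay in duplicate on THP-1 leukaemia, A549 lung adenocarcinoma, PANC-1 pancreatic adenocarcinoma and HeLa cervical carcinoma cells, all obtained from ECCC.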
The nature of data set [2]: Selectivity index, ratio of GI50 for human PANC1 cells to MIC for dormant stage of Mycobacterium tuberculosis H37Ra ATCC 25177. The format is toxicity. The note with it: PANC-1 cells, read-out: Selectivity Index. In a few lines:
(§2)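 Selectivity index is the cytotoxic GI50 against the named human cell line divided by the antimycobacterial value. Activity counted as specific when SI >10.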

Data set [3] deals with Mycobacterium tuberculosis. Put plainly: Antitubercular activity against dormant stage of Mycobacterium tuberculosis H37Ra ATCC 25177 after 12 days by XTT reduction menadione assay. The format is functional. The note with it: H37Ra ATCC 25177, 288 h. The procedure, abridged:
(§3)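 M. tuberculosis H37Ra (ATCC 25177), grown to log phase (OD 1.0) in M. pheli medium from -70°C stock, subcultured once before inoculation. Incubation 8 days (active) or 12 days (dormant). XRMA read-out as absorbance at 470 nm.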

Data set [4] can be described thus: Cytotoxicity against human HeLa cells assessed as growth inhibition by MTT assay. The format is cell-based. The procedure, abridged:
as §1

Data set [5] in a line: Selectivity index, ratio of GI50 for human PANC1 cells to MIC for active stage of Mycobacterium tuberculosis H37Ra ATCC 25177 infected in human THP1 cells. The format is toxicity, cell-based. To be noted: PANC-1 cells, read-out: Selectivity Index. The procedure, abridged: as §2
For data set [6], the system named is Mycobacterium tuberculosis. Put plainly: Antitubercular activity against active stage of Mycobacterium tuberculosis H37Ra ATCC 25177 after 8 days by XTT reduction menadione assay. Type of data set: functional. To be noted: H37Ra ATCC 25177, 192 h. The procedure, abridged:
as §3
(Formazan colour is commonly taken as a measure of viable cells.)

A short description of data set [7]: Selectivity index, ratio of GI50 for human HeLa cells to MIC for active stage of Mycobacterium tuberculosis H37Ra ATCC 25177 infected in human THP1 cells. The note with it: read-out: Selectivity Index. Type of data set: toxicity, cell-based. The procedure, abridged: as §2
A short description of data set [8]: Selectivity index, ratio of GI50 for human HeLa cells to MIC for dormant stage of Mycobacterium tuberculosis H37Ra ATCC 25177. Type of data set: toxicity, cell-based. To be noted: read-out: Selectivity Index. In a few lines: as §2
Data set [9] is described as follows: Selectivity index, ratio of GI50 for human HeLa cells to MIC for active stage of Mycobacterium tuberculosis H37Ra ATCC 25177. The format is toxicity, cell-based. The note with it: read-out: Selectivity Index. The procedure, abridged:
as §2

Data set [10] in a line: Selectivity index, ratio of GI50 for human HeLa cells to MIC for dormant stage of Mycobacterium tuberculosis H37Ra ATCC 25177 infected in human THP1 cells. The format is toxicity, cell-based. To be noted: read-out: Selectivity Index. The procedure, abridged:
as §2

Data set [11] in a line: Selectivity index, ratio of GI50 for human PANC1 cells to MIC for active stage of Mycobacterium tuberculosis H37Ra ATCC 25177. The format is toxicity. To be noted: PANC-1 cells, read-out: Selectivity Index. The procedure, abridged: as §2
Data set [12] concerns Mycobacterium tuberculosis. Briefly: Antitubercular activity against dormant stage of Mycobacterium tuberculosis H37Ra ATCC 25177 infected in human THP1 cells after 12 days by nitrate reductase assay. Type of data set: functional. The note with it: H37Ra ATCC 25177, 288 h. In a few lines:
(§4)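 Ex vivo test of H37Ra in THP-1 cells by nitrate reductase assay, absorbance read at 540 nm. Active stage incubated 8 days and dormant stage 12 days. H37Ra (ATCC 25177) grown in M. pheli medium to OD 1.0 and subcultured once from -70°C stock.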

Data set [13] deals with Mycobacterium tuberculosis. Put plainly: Antitubercular activity against active stage of Mycobacterium tuberculosis H37Ra ATCC 25177 infected in human THP1 cells after 8 days by nitrate reductase assay. Type of data set: functional. To be noted: H37Ra ATCC 25177, 192 h. The procedure, abridged: as §4
Data set [14] in a line: Selectivity index, ratio of GI50 for human A549 cells to MIC for dormant stage of Mycobacterium tuberculosis H37Ra ATCC 25177. Type of data set: toxicity. To be noted: read-out: Selectivity Index. In a few lines: as §2
Data set [15] can be described thus: Cytotoxicity against human PANC1 cells assessed as growth inhibition by MTT assay. Type of data set: cell-based. The note with it: PANC-1 cells. In a few lines:
as §1

A short description of data set [16]: Selectivity index, ratio of GI50 for human PANC1 cells to MIC for dormant stage of Mycobacterium tuberculosis H37Ra ATCC 25177 infected in human THP1 cells. The format is toxicity, cell-based. To be noted: PANC-1 cells, read-out: Selectivity Index. In a few lines:
as §2

Data set [17] in a line: Selectivity index, ratio of GI50 for human A549 cells to MIC for active stage of Mycobacterium tuberculosis H37Ra ATCC 25177 infected in human THP1 cells. The format is toxicity, cell-based. To be noted: read-out: Selectivity Index. The procedure, abridged: as §2
Data set [18] in a line: Selectivity index, ratio of GI50 for human A549 cells to MIC for active stage of Mycobacterium tuberculosis H37Ra ATCC 25177. The format is toxicity. The note with it: read-out: Selectivity Index. In a few lines: as §2
A short description of data set [19]: Cytotoxicity against human THP1 cells assessed as growth inhibition by MTT assay. Type of data set: cell-based. The note with it: THP-1 cells. The procedure, abridged:
as §1

Data set [20] is described as follows: Selectivity index, ratio of GI50 for human A549 cells to MIC for dormant stage of Mycobacterium tuberculosis H37Ra ATCC 25177 infected in human THP1 cells. The format is toxicity, cell-based. To be noted: read-out: Selectivity Index. In a few lines:
as §2

The GI50 is the concentration that inhibits growth by half. One may read the MIC as the smallest concentration in the dilution series that meets the test's criterion for growth inhibition. As for `CCCCCCc1cc2c(=O)n(CCSc3nc(-c4cc(OC)c(OC)c(OC)c4)c(C#N)c(=O)[nH]3)cnc2s1`, the GI50 in data set [1] turned out to be 96.8 µg/mL (≈ 166 µM); in data set [4], 76.3 µg/mL (≈ 131 µM); in data set [15], 36.5 µg/mL (≈ 62.7 µM); in [19] it was 96.4 µg/mL (≈ 166 µM). Besides, the selectivity ratio was 2 in data set [2]; 2 in [5]; 4 in data set [7]; 4 in data set [8]; 5 in data set [9]; 4 in data set [10]. In addition, the selectivity ratio in data set [11] was determined as 2; in [14] it was 5; in data set [16], 2; in [17], 6; in data set [18], 6; in [20] it was 5. Further, the MIC in [3] was found to be 19.1 µg/mL (≈ 32.8 µM); in [6], 15.6 µg/mL (≈ 26.8 µM); in data set [12], 18.8 µg/mL (≈ 32.3 µM); in [13] it was 17.1 µg/mL (≈ 29.4 µM).

`COc1cc(-c2nc(SCCCn3cnc4sc5c(c4c3=O)CCCC5)n(Cc3c(F)c(F)c(F)c(F)c3F)c(=O)c2C#N)cc(OC)c1OC`: the GI50 in data set [1], in data set [4], in [15] and in data set [19] was greater than 100 µg/mL in each case. In addition, the selectivity ratio is greater than 4 in data set [2]; greater than 3 in data set [5]; greater than 3 in data set [7]; greater than 4 in data set [8]; greater than 3 in [9]; greater than 4 in data set [10]. In addition, the selectivity ratio in data set [11] is greater than 3; in data set [14] it was greater than 4; in data set [16], greater than 4; in data set [17], greater than 3; in data set [18], greater than 3; in [20] it was greater than 4. The MIC was 28.3 µg/mL (≈ 37.9 µM) in [3], greater than 30 µg/mL in [6], 26.5 µg/mL (≈ 35.5 µM) in data set [12] and greater than 30 µg/mL in [13].

Turning to `Cc1ccc(-c2nc(S)nc(O)c2C#N)cc1`, the GI50 in [1] was 86.7 µg/mL (≈ 356 µM); in [4], 67.6 µg/mL (≈ 278 µM); in data set [15], greater than 100 µg/mL; in data set [19], 88.9 µg/mL (≈ 365 µM). The selectivity ratio in [2] was greater than 3; in [5], greater than 3; in [7], 2; in data set [8], 2; in data set [9], 2; in data set [10], 2. Further, the selectivity ratio is greater than 3 in data set [11]; less than 3 in [14]; greater than 3 in [16]; less than 3 in [17]; 3 in [18]; 3 in data set [20]. For the same molecule, the MIC in data set [3], in data set [6], in data set [12] and in data set [13] was greater than 30 µg/mL throughout.

With `CCCCCCCc1cc2c(=O)n(CCCSc3nc(-c4cc(OC)c(OC)c(OC)c4)c(C#N)c(=O)[nH]3)cnc2s1`, the GI50 is 90.5 µg/mL (≈ 148 µM) in [1], 76.1 µg/mL (≈ 125 µM) in data set [4], greater than 100 µg/mL in data set [15] and 68.2 µg/mL (≈ 112 µM) in data set [19]. The selectivity ratio is greater than 13 in data set [2]; 3 in data set [5]; 3 in data set [7]; 10 in [8]; 3 in data set [9]; 11 in data set [10]. Besides, the selectivity ratio in [11] is 3; in data set [14], 12; in [16] it was greater than 14; in data set [17] it was less than 3; in data set [18], 3; in [20], 13. The MIC in data set [3] is 7.6 µg/mL (≈ 12.5 µM); in data set [6] it was greater than 30 µg/mL; in data set [12] it was 6.91 µg/mL (≈ 11.3 µM); in [13], greater than 30 µg/mL.

Consider `CCCCCCCCCCCn1c(SCCCn2cnc3sc4c(c3c2=O)CCCC4)nc(-c2cc(OC)c(OC)c(OC)c2)c(C#N)c1=O`, for which the GI50 in data set [1], in [4], in data set [15] and in data set [19] was greater than 100 µg/mL in each case. Further, the selectivity ratio in data set [2], in data set [5], in data set [7], in [8], in data set [9] and in data set [10] was greater than 3 throughout. For the same molecule, the selectivity ratio in data set [11], in data set [14], in data set [16], in data set [17], in data set [18] and in data set [20] was greater than 3 each time. For the same molecule, the MIC in data set [3], in data set [6], in [12] and in data set [13] was greater than 30 µg/mL throughout.
